ChEMBL document CHEMBL1165950, “Design and synthesis of new potent anticancer pyrazoles with high FLT3 kinase inhibitory selectivity” (Bioorg Med Chem, 2010)

How the values were obtained:
Format in all cases: functional
[1] = Cytotoxicity against human […] cells assessed as cell growth at 10 uM; details: read-out: Activity
Procedure, shortened: (§1)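 NCI-60 screen: cells grown in RPMI 1640 with 5% FBS and 2 mM L-glutamine, plated at 5000–40,000 cells/well according to doubling time, and preincubated 24 h at 37 °C, 5% CO2. The single 10 µM dose (DMSO stock) was added, then incubated 48 h. Cells were TCA-fixed and stained with 0.4% SRB, read at 515 nm, and growth % calculated against time-zero and control plates.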

LOX IMVI = assay: Cytotoxicity against human LOXIMVI cells assessed as cell growth at 10 uM; details: read-out: Activity; procedure, shortened: as §1
SN12C = assay: Cytotoxicity against human SN12C cells assessed as cell growth at 10 uM; details: read-out: Activity; procedure, shortened: as §1
K562 = assay: Cytotoxicity against human K562 cells assessed as cell growth at 10 uM; details: read-out: Activity
Procedure, shortened: (§2)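 Single-dose NCI-60 screen at 10 µM. Cells were grown in RPMI 1640 with 5% FBS and 2 mM L-glutamine, then treated for 48 h at 37 °C. Protein was measured by SRB staining with absorbance at 515 nm. Percentage growth was recorded, and inhibition percentage was calculated as 100 minus growth percentage.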

HOP-92 = assay: Cytotoxicity against human HOP92 cells assessed as cell growth at 10 uM; details: read-out: Activity; procedure, shortened: as §2
MDA-MB-231 = assay: Cytotoxicity against human MDA-MB-231 cells assessed as cell growth at 10 uM; details: read-out: Activity; procedure, shortened: as §1
IGROV-1 = assay: Cytotoxicity against human IGROV1 cells assessed as cell growth at 10 uM; details: read-out: Activity; procedure, shortened: as §2
SW-620 = assay: Cytotoxicity against human SW620 cells assessed as cell growth at 10 uM; details: read-out: Activity; procedure, shortened: as §1
786-0 = assay: Cytotoxicity against human 786-0 cells assessed as cell growth at 10 uM; details: read-out: Activity; procedure, shortened: as §2
UACC-257 = assay: Cytotoxicity against human UACC257 cells assessed as cell growth at 10 uM; details: read-out: Activity; procedure, shortened: as §1
HT-29 = assay: Cytotoxicity against human HT-29 cells assessed as cell growth at 10 uM; details: read-out: Activity; procedure, shortened: as §2
MDA-MB-468 = assay: Cytotoxicity against human MDA-MB-468 cells assessed as cell growth at 10 uM; details: read-out: Activity; procedure, shortened: as §1
UACC-62 = assay: Cytotoxicity against human UACC62 cells assessed as cell growth at 10 uM; details: read-out: Activity; procedure, shortened: as §1
NCI-H23 = assay: Cytotoxicity against human NCI-H23 cells assessed as cell growth at 10 uM; details: read-out: Activity; procedure, shortened: as §1
NCI-H460 = assay: Cytotoxicity against human NCI-H460 cells assessed as cell growth at 10 uM; details: read-out: Activity; procedure, shortened: as §1
SF-295 = assay: Cytotoxicity against human SF295 cells assessed as cell growth at 10 uM; details: read-out: Activity; procedure, shortened: as §1
COLO 205 = assay: Cytotoxicity against human COLO205 cells assessed as cell growth at 10 uM; details: read-out: Activity; procedure, shortened: as §2
[2] = Cytotoxicity against human Hs 578T cells assessed as cell growth at 10 uM; details: read-out: Activity; procedure, shortened: as §2
SK-MEL-5 = assay: Cytotoxicity against human SK-MEL-5 cells assessed as cell growth at 10 uM; details: read-out: Activity; procedure, shortened: as §1
TK-10 = assay: Cytotoxicity against human TK10 cells assessed as cell growth at 10 uM; details: read-out: Activity; procedure, shortened: as §1
MOLT-4 = assay: Cytotoxicity against human MOLT4 cells assessed as cell growth at 10 uM; details: read-out: Activity; procedure, shortened: as §1
SNB-75 = assay: Cytotoxicity against human SNB75 cells assessed as cell growth at 10 uM; details: read-out: Activity; procedure, shortened: as §1
HCT-15 = assay: Cytotoxicity against human HCT15 cells assessed as cell growth at 10 uM; details: read-out: Activity; procedure, shortened: as §2
ACHN = assay: Cytotoxicity against human ACHN cells assessed as cell growth at 10 uM; details: read-out: Activity; procedure, shortened: as §2
[3] = Growth inhibition of human NCI60 cells at 10 uM after 48 hrs by sulforhodamine B assay relative to control; details: NCI60, 48 h, read-out: GI
Procedure, shortened: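 Single-dose NCI screen at 10 µM across the 60-line panel, 48 h exposure at 37 °C after a 24 h preincubation. Adherent cells were fixed with cold TCA and stained with 0.4% SRB, and absorbance was read at 515 nm. Inhibition % was taken as 100 minus growth %, and the mean across all lines was reported.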

SF-539 = assay: Cytotoxicity against human SF539 cells assessed as cell growth at 10 uM; details: read-out: Activity; procedure, shortened: as §1
NCI-H226 = assay: Cytotoxicity against human NCI-H226 cells assessed as cell growth at 10 uM; details: read-out: Activity; procedure, shortened: as §1
HCC 2998 = assay: Cytotoxicity against human HCC2998 cells assessed as cell growth at 10 uM; details: read-out: Activity; procedure, shortened: as §2
NCI/ADR-RES = assay: Cytotoxicity against human NCI/ADR-RES cells assessed as cell growth at 10 uM; details: read-out: Activity; procedure, shortened: as §1
PC-3 = assay: Cytotoxicity against human PC3 cells assessed as cell growth at 10 uM; details: read-out: Activity; procedure, shortened: as §1
EKVX = assay: Cytotoxicity against human EKVX cells assessed as cell growth at 10 uM; details: read-out: Activity; procedure, shortened: as §2
BT-549 = assay: Cytotoxicity against human BT549 cells assessed as cell growth at 10 uM; details: read-out: Activity; procedure, shortened: as §2
M14 = assay: Cytotoxicity against human M14 cells assessed as cell growth at 10 uM; details: read-out: Activity; procedure, shortened: as §1
UO-31 = assay: Cytotoxicity against human UO31 cells assessed as cell growth at 10 uM; details: read-out: Activity; procedure, shortened: as §1
SF-268 = assay: Cytotoxicity against human SF268 cells assessed as cell growth at 10 uM; details: read-out: Activity; procedure, shortened: as §1
SK-MEL-2 = assay: Cytotoxicity against human SK-MEL-2 cells assessed as cell growth at 10 uM; details: read-out: Activity; procedure, shortened: as §1
NCI-H322M = assay: Cytotoxicity against human NCI-H322M cells assessed as cell growth at 10 uM; details: read-out: Activity; procedure, shortened: as §1
SR = assay: Cytotoxicity against human SR cells assessed as cell growth at 10 uM; details: read-out: Activity; procedure, shortened: as §1
OVCAR-4 = assay: Cytotoxicity against human OVCAR4 cells assessed as cell growth at 10 uM; details: read-out: Activity; procedure, shortened: as §1
MCF7 = assay: Cytotoxicity against human MCF7 cells assessed as cell growth at 10 uM; details: read-out: Activity; procedure, shortened: as §1
HCT-116 = assay: Cytotoxicity against human HCT116 cells assessed as cell growth at 10 uM; details: read-out: Activity; procedure, shortened: as §2
A498 = assay: Cytotoxicity against human A498 cells assessed as cell growth at 10 uM; details: read-out: Activity; procedure, shortened: as §2
CCRF-CEM = assay: Cytotoxicity against human CCRF-CEM cells assessed as cell growth at 10 uM; details: read-out: Activity; procedure, shortened: as §2
NCI-H522 = assay: Cytotoxicity against human NCI-H522 cells assessed as cell growth at 10 uM; details: read-out: Activity; procedure, shortened: as §1
T47D = assay: Cytotoxicity against human T47D cells assessed as cell growth at 10 uM; details: read-out: Activity; procedure, shortened: as §1
SNB-19 = assay: Cytotoxicity against human SNB19 cells assessed as cell growth at 10 uM; details: read-out: Activity; procedure, shortened: as §1
Malme-3M = assay: Cytotoxicity against human MALME-3M cells assessed as cell growth at 10 uM; details: read-out: Activity; procedure, shortened: as §1
RXF 393 = assay: Cytotoxicity against human RXF393 cells assessed as cell growth at 10 uM; details: read-out: Activity; procedure, shortened: as §1
CAKI-1 = assay: Cytotoxicity against human Caki1 cells assessed as cell growth at 10 uM; details: read-out: Activity; procedure, shortened: as §2
HL-60(TB) = assay: Cytotoxicity against human HL-60(TB) cells assessed as cell growth at 10 uM; details: read-out: Activity
Procedure, shortened: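 NCI 60-cell panel screen at a single concentration of 10 µM. Cells are grown in RPMI 1640 with 5% FBS and 2 mM L-glutamine and read by SRB protein staining at 515 nm. Percent growth is measured relative to time-zero and untreated controls; inhibition % is 100 minus growth %.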

KM12 = assay: Cytotoxicity against human KM12 cells assessed as cell growth at 10 uM; details: read-out: Activity; procedure, shortened: as §1
HOP-62 = assay: Cytotoxicity against human HOP62 cells assessed as cell growth at 10 uM; details: read-out: Activity; procedure, shortened: as §2
OVCAR-3 = assay: Cytotoxicity against human OVCAR-3 cells assessed as cell growth at 10 uM; details: read-out: Activity; procedure, shortened: as §1
OVCAR-5 = assay: Cytotoxicity against human OVCAR5 cells assessed as cell growth at 10 uM; details: read-out: Activity; procedure, shortened: as §1
SK-OV-3 = assay: Cytotoxicity against human SKOV3 cells assessed as cell growth at 10 uM; details: read-out: Activity; procedure, shortened: as §1
DU-145 = assay: Cytotoxicity against human DU145 cells assessed as cell growth at 10 uM; details: read-out: Activity; procedure, shortened: as §2
MDA-MB-435 = assay: Cytotoxicity against human MDA-MB-435 cells assessed as cell growth at 10 uM; details: read-out: Activity; procedure, shortened: as §1
U-251 = assay: Cytotoxicity against human U251 cells assessed as cell growth at 10 uM; details: read-out: Activity; procedure, shortened: as §1
SK-MEL-28 = assay: Cytotoxicity against human SK-MEL-28 cells assessed as cell growth at 10 uM; details: read-out: Activity; procedure, shortened: as §1
OVCAR-8 = assay: Cytotoxicity against human OVCAR8 cells assessed as cell growth at 10 uM; details: read-out: Activity; procedure, shortened: as §1
A549 = assay: Cytotoxicity against human A549 cells assessed as cell growth at 10 uM; details: read-out: Activity; procedure, shortened: as §2

## COc1cc(C)cc(-c2nn(CC#N)cc2-c2ccnc(-c3ccc(C(C)=O)cc3)c2)c1
[1]
  growth at 10 µM: 82.9%
LOX IMVI
  growth at 10 µM: 78.1%
SN12C
  growth at 10 µM: 83.6%
K562
  growth at 10 µM: 70.6%
HOP-92
  growth at 10 µM: 81.7%
MDA-MB-231
  growth at 10 µM: 73.8%
IGROV-1
  growth at 10 µM: 101%
SW-620
  growth at 10 µM: 94.7%
786-0
  growth at 10 µM: 93.9%
UACC-257
  growth at 10 µM: 82.7%
HT-29
  growth at 10 µM: 79%
MDA-MB-468
  growth at 10 µM: 11.3%
UACC-62
  growth at 10 µM: 64.6%
NCI-H23
  growth at 10 µM: 78.9%
NCI-H460
  growth at 10 µM: 106%
SF-295
  growth at 10 µM: 103%
COLO 205
  growth at 10 µM: 66.8%
[2]
  growth at 10 µM: 83.8%
SK-MEL-5
  growth at 10 µM: 39.7%
TK-10
  growth at 10 µM: 95.2%
MOLT-4
  growth at 10 µM: 75.8%
SNB-75
  growth at 10 µM: 46.4%
HCT-15
  growth at 10 µM: 68.7%
ACHN
  growth at 10 µM: 73.8%
[3]
  inhibition of growth at 10 µM: 18.2%
SF-539
  growth at 10 µM: 81.9%
NCI-H226
  growth at 10 µM: 78.3%
HCC 2998
  growth at 10 µM: 76.8%
NCI/ADR-RES
  growth at 10 µM: 73.8%
PC-3
  growth at 10 µM: 82.9%
EKVX
  growth at 10 µM: 104%
BT-549
  growth at 10 µM: 93.5%
M14
  growth at 10 µM: 103%
UO-31
  growth at 10 µM: 79.1%
SF-268
  growth at 10 µM: 110%
SK-MEL-2
  growth at 10 µM: 89.1%
NCI-H322M
  growth at 10 µM: 102%
SR
  growth at 10 µM: 78.4%
OVCAR-4
  growth at 10 µM: 58.6%
MCF7
  growth at 10 µM: 27.6%
HCT-116
  growth at 10 µM: 76.6%
A498
  growth at 10 µM: 93%
CCRF-CEM
  growth at 10 µM: 92.6%
NCI-H522
  growth at 10 µM: 66.6%
T47D
  growth at 10 µM: 33.5%
SNB-19
  growth at 10 µM: 92.2%
Malme-3M
  growth at 10 µM: 139%
RXF 393
  growth at 10 µM: 78.9%
CAKI-1
  growth at 10 µM: 87.2%
HL-60(TB)
  growth at 10 µM: 98.3%
KM12
  growth at 10 µM: 87.9%
HOP-62
  growth at 10 µM: 94.4%
OVCAR-3
  growth at 10 µM: 108%
OVCAR-5
  growth at 10 µM: 108%
SK-OV-3
  growth at 10 µM: 89%
DU-145
  growth at 10 µM: 113%
MDA-MB-435
  growth at 10 µM: 70%
U-251
  growth at 10 µM: 91.8%
SK-MEL-28
  growth at 10 µM: 75.4%
OVCAR-8
  growth at 10 µM: 80.6%
A549
  growth at 10 µM: 67.1%
